SIAE primary – human SIAE inhibitors, primary screen, biochemical, fluorescence polarization, FP-Rh probe, 1536-well HTS. AID 1053197, 2014. Sialate O-acetylesterase (Homo sapiens), Q9HAT2. SIAE FP-Rh probe binding. 0.69% of 370,000 active. inhibition, % at 9.66 µM;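 active means inhibition above a cutoff: mean of compounds within the control limits plus 3 SD of those, cut at about 17% in these data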;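 further: 0% = plate median of compound wells and 100% = probe without SIAE protein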
PRMT1 inh – PRMT1 methyltransferase inhibitors, primary screen, biochemical, fluorescence polarization; recombinant PRMT1, activity-based probe fluorescence polarization; Protein arginine N-methyltransferase 1 (Homo sapiens), Q99873; inhibition, % at 2.79 µM; AID 652257, 2013; 1.3% of 370,000 active;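 active means inhibition above about 21% made by adding two undisclosed values, limit read from the data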
Target sequence (Q99873 whole entry, looked up): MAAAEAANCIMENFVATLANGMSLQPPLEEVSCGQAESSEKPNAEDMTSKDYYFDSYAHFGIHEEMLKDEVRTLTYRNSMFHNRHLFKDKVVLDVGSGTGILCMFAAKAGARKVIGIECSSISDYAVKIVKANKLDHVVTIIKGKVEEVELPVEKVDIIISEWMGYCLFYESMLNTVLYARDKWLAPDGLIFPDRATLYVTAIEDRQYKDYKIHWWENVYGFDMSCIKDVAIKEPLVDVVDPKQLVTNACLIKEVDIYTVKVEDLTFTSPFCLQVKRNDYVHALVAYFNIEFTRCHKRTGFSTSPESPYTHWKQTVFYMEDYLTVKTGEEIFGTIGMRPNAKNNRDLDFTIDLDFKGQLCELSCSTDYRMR
mABHD4 FP – ABHD4 inhibitors, primary screen, biochemical, fluorescence polarization, mouse | (Lyso)-N-acylphosphatidylethanolamine lipase (Mus musculus), Q8VD66 | purified mABHD4, FP-Rh probe fluorescence polarization | inhibition, % at 8.92 µM | 0.54% of 370,000 active | AID 720543, 2013;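 active means inhibition exceeding the mean over every tested compound plus 3 SD, cut at about 30% in these data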;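 further: 0% = plate median of compound wells and 100% = S159A mutant with DMSO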
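Test system: mouse ABHD4 enzyme, wild type. Reagent: FP-Rh fluorescent activity-based probe, added after compound pre-incubation. Timing: pre-incubation 45 min, probe exposure 60 min, at 25 °C. Technique: FP readout, ex 525 nm / em 598 nm. Benchmarks: high control S159A mutant with DMSO, low control median of compound wells.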
JMJD2C inh – inhibitors of GASC-1 histone demethylase, primary screen, biochemical, fluorescence, DELFIA europium; Lysine-specific demethylase 4C (Homo sapiens), Q9H3R0; GST-JMJD2C(1-420) H3K9me3 demethylation; inhibition, % at 2.35 µM; 0.069% of 330,000 active; AID 2099, 2009;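 active means more than half of a compound's replicate wells show inhibition beyond 50%, single wells judged on their own value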;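 further: signal counts dimethyl H3K9 product captured on neutravidin plate; 0% = median of DMSO wells and 100% = 0.3 times that DMSO median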
HTRA1 inh – HTRA1 serine protease inhibitors, primary screen, biochemical, fluorescence polarization, HTS; recombinant HTRA1, FP-rhodamine activity-based probe; inhibition, % at 5.96 µM; Q92743; 0.5% of 340,000 active; in the data active means inhibition above about 36%;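 further: 0% = enzyme with DMSO and 100% = wells lacking enzyme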
SIAE inh conf – human SIAE inhibitors, retest, confirmation, biochemical, fluorescence polarization, FP-Rh probe, triplicate | shares compounds with SIAE primary | inhibition, % at 9.66 µM | SIAE FP-Rh activity-based probe | 13% of 2,300 active | AID 1117263, 2014;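 active means mean inhibition of the replicates above the hit cutoff set in the primary screen, cut at about 17% in these data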;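 further: 0% = SIAE with DMSO and probe and 100% = probe without SIAE; inhibitors lower polarization as more probe stays unbound to SIAE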
The depositor's hits bear a star; nt = no result shown; ! = a repeat was not active. A selection: hits, their analogues and other compounds. The true share with any hit is near 2.4%.

SMILES	SIAE primary	PRMT1 inh	mABHD4 FP	JMJD2C inh	HTRA1 inh	SIAE inh conf
C/C(=N\NC(=O)c1c[nH]c2ccccc12)c1ccccn1	-3	1	-10	2	-10	nt
O=C(c1ccoc1)N1CCN(c2cc(-c3ccco3)nc3cc(-c4ccccc4)nn23)CC1	-26	13	-16	nt	-52	nt
O=C(c1ccccc1)N1N=C(c2cccs2)CC1c1ccccc1O (stereo unspecified)	-11	-7	-22	4	-42	nt
COc1ccc(/C=C/C(=O)NC(=S)Nc2cc([N+](=O)[O-])ccc2O)cc1OC	18*	0	12	-5	6	-5
CCOC(=O)COn1c(=O)c(-c2ccc(Br)cc2)[n+]([O-])c2ccccc21	17*	-5	-5	-1	3	-1
COc1ccc(C(=O)N[C@@H]2CC[C@@]34CCCN3C(=O)CCC[C@H]4[C@H]2C)cc1	2	2	7	nt	nt	nt
CCNC(=O)/C=C1\NC(C)(C)Cc2c1ccc1ccccc21	4	9	-3	-8	-7	nt
C[C@@H]1CN([C@H](C)CO)C(=O)c2cc(Br)cnc2O[C@@H]1CN(C)C(=O)c1cccc(F)c1	17*	-3	0	nt	1	2
O=C(Nc1ccc2c(c1)OCO2)NC1CCCCN(Cc2cccc(Cl)c2)C1=O (stereo unspecified)	0	3	2	nt	nt	nt
N#Cc1c(SCC(=O)Nc2ccc(C(F)(F)F)cc2)sc2c(O)cc(=O)[nH]c12	-12	14	-2	10	-22	nt
COc1ccc(CN2C(=O)C(CC(C)C)Nc3ncnc(N4CCN(c5ccccn5)CC4)c32)cc1 (stereo unspecified)	18*	-1	-7	-1	-9	0
S=c1[nH]nc(Cn2c(-c3ccccn3)nc3ccccc32)n1-c1ccc2c(c1)OCCO2	19*	0	2	14	4	3
CCN(CC)CC(O)CNc1ccnc2c(Cl)ccc(Cl)c12 (stereo unspecified)	3	-4	0	nt	1	nt
COc1ccc(NC(=O)CSc2ccc(-c3ccco3)nn2)cc1OC	18*	12	2	3	5	-2
COc1cc(/C=N/NC(=O)NC23CC4CC(CC(C4)C2)C3)ccc1O	1	-3	6	7	-3	nt
CC(=O)Nc1ccc(S(=O)(=O)N2CCN(C(=O)C(=O)c3cccc(C(F)(F)F)c3)CC2)cc1	-6	5	-13	nt	nt	nt
Cc1ccc(NC(=O)CN2C(=O)N/C(=C/c3ccc(C)s3)C2=O)cc1	-11	4	0	10	-6	nt
O=C(NCC(c1ccco1)N1CCc2ccccc21)c1ccccc1 (stereo unspecified)	23*	2	2	30	4	3
CC(C)(C)N=Cc1c(O)ccc2oc3c(c12)CCCC3	12	1	7	-3	10	nt
O=C(Nc1cccc(Cc2ccccc2)c1)Nc1cccc2[nH]c([C@@H]3O[C@H](CO)[C@@H](O)[C@H](O)[C@H]3O)nc12	13	5	11	nt	nt	nt
COc1ccc(O)c(/C=N/NC(=O)c2ccc(CSc3nc(C)cc(C)n3)cc2)c1	4	3	6	13	0	nt
Cc1c(CCNC=O)cc(C)c2c3c(oc12)CCCC3	89*	-1	-1	nt	-19	5
C[C@H](NC(=O)CCCn1nnc2ccccc2c1=O)C(=O)O	17*	-8	9	-15	0	0
CC(C)c1cc(=O)oc2c3c4c(cc12)CCCN4CCC3	-4	8	7	0	0	nt
CC(C)Cc1nnc(NC(=O)CCC(=O)NCc2ccccc2Cl)s1	18*	-3	7	-3	12	-3
SMILES	SIAE primary	PRMT1 inh	mABHD4 FP	JMJD2C inh	HTRA1 inh	SIAE inh conf
CCNc1nc(NCC)nc(N/N=C/c2ccc(O)c(O)c2)n1	18*	-1	13	-3	32	2
CC(=O)Nc1ccc(S(=O)(=O)N2CCCC3CCCCC32)cc1 (stereo unspecified)	22*	1	-7	nt	-7	-3
CN(C)N1C(N)=C(C#N)C(c2ccc(F)cc2)C2=C1CCCC2=O (stereo unspecified)	19*	-1	2	-2	0	5
CCOC(=O)[C@]12CCCC=C1N(Cc1cccc3ccccc13)C(=O)[C@H](CC(=O)NCCc1ccccc1OC)C2	53*	6	-28	nt	nt	-7
CC(C)c1cc(C(C)C)c(S(=O)(=O)N2CCCC(C(=O)NCc3cccs3)C2)c(C(C)C)c1 (stereo unspecified)	-6	1	-6	nt	nt	nt
COc1cccc(CN2C(=O)c3ccccc3S2(=O)=O)c1	17*	1	-7	-2	-3	-1
CCn1c(=N)n(CC(=O)c2cccc([N+](=O)[O-])c2)c2ccccc21	4	2	8	-2	-2	nt
Cc1cccc(/C(N)=N/OC(=O)c2ccc(F)cc2)c1	20*	2	3	-18	2	-1
COc1cc(NC(=O)[C@@H](Cc2ccccc2)NC(=O)[C@H]2O[C@@H](n3ccc(N)nc3=O)[C@H](O)[C@@H]2O)cc(OC)c1OC	45*	4	-1	nt	nt	46*
O=S(=O)(c1ccc(N2CCCCCC2)nc1)N1CCCC1	20*	-1	1	16	5	-1
Nc1cc(=O)n(Cc2ccccc2)c(N)c1C(=O)NCc1ccccc1	11	2	9	nt	nt	nt
CC(=O)Nc1ccc(N=Cc2c(O)c(C(=O)Nc3ccccc3)cc3ccccc23)cc1	7	6	-6	-1	nt	nt
Nn1c(SCC(=O)NC2CCCCC2)nnc1-c1cc(-c2ccc(F)cc2)n[nH]1	-2	1	3	nt	nt	nt
O=C(CCCC(=O)N1CCN(c2ccc([N+](=O)[O-])cc2)CC1)c1ccccc1	4	0	1	-2	-2	nt
COC(=O)C1CN(CCO)CCS(=O)(=O)N1Cc1cn(Cc2cccc(Cl)c2)nn1 (stereo unspecified)	-1	1	0	nt	nt	nt
CCOc1cc(OCC)cc(C(=O)N2CCC[C@H]2C(=O)N2CCC[C@H]2C(=O)N(C)Cc2ccccc2)c1	-1	-1	8	nt	nt	nt
COC(=O)[C@]12C[C@H](CC(=O)NCC3CCCCC3)C(=O)N(Cc3cccc4ccccc34)C1=C[C@H](COCc1ccccc1)O[C@@H]2C	1	-2	-3	nt	nt	nt
COC1=C(Br)C(=O)c2ncccc2C1=O	22*	2	11	nt	18	-1
Cc1cc(C)nc(Nc2nc(-c3ccccc3)cs2)n1	10	-1	-2	9	-3	nt
Nc1ccn([C@@H]2O[C@H](C(=O)N[C@H](Cc3ccccc3)C(=O)N3CCC(F)(F)CC3)[C@@H](O)[C@H]2O)c(=O)n1	45*	-2	5	nt	nt	53*
CC(=O)CSc1ccc(S(=O)(=O)N2CCN(C)CC2)cn1	23*	7	-1	9	1	-2

Bioassay records (PubChem BioAssay)
